Results published in ChEMBL document CHEMBL4138145, “Cyclic Cystine-Bridged Peptides from the Marine Sponge Clathria basilana Induce Apoptosis in Tumor Cells and Depolarize the Bacterial Cytoplasmic Membrane” (J Nat Prod, 2017).
Values after ≈ are worked out from the molar mass of the structure shown. Active and inactive are the calls of the source. The calls are words filed in the database; no cut-off is given here. Where a SMILES comes first, the peptide text is derived from it. Bridges are numbered along the chain shown (N, C = ends). The star is where a group is joined. X1 = CC(C)[C@H](C)C(=O)*; X2 = C(=C\c1ccccc1)/N*

How the values were obtained:
[1] = tested on: Mycobacterium tuberculosis; test: Antimicrobial activity against Mycobacterium tuberculosis H37Rv up to 100 uM after 5 days by resazurin dye based assay; type: functional, organism-based
Method in brief: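 M. tuberculosis H37Rv was grown aerobically at 37 °C in Middlebrook 7H9 with ADS enrichment, 0.5% glycerol and 0.05% tyloxapol, then precultured to log phase (OD600 0.5−1). Cells were seeded at 1 × 10^5 per well on 2-fold dilutions over 100−0.78 μM and held 5 days at 37 °C. Resazurin was added for 16 h at ambient temperature, then cells were formalin-fixed and fluorescence read (ex 540, em 590 nm). Growth is relative to rifampicin (0%) and DMSO (100%).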

A2780 = test: Cytotoxicity against human A2780 cells assessed as reduction in cell viability after 72 hrs by MTT assay; type: functional, cell-based; details: A2780, 72 h
Method in brief: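 A2780 ovarian carcinoma cells were grown in RPMI-1640 with 10% FBS, penicillin and streptomycin, about 9000 cells/well, preincubated overnight. Increasing compound concentrations were applied for 72 h, then MTT was added. Absorbance read at 544 nm minus the 690 nm reference.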

Ramos [2] = test: Cytotoxicity against human Ramos cells assessed as reduction in cell viability after 24 hrs by MTT assay; type: functional, cell-based
Method in brief: (§1)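 Suspension cells at 5 × 10^5 cells/mL, exposed 24 h to varying compound concentrations; 0.1% v/v DMSO as negative control. MTT added to 1 mg/mL final for 60 min, cells pelleted, formazan extracted in DMSO for 25 min at rt, A570 read with 650 nm reference. Viability relative to DMSO set at 100%; IC50 from fitted curves.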

[3] = Cytotoxicity against human Jurkat 16 cells assessed as reduction in cell viability after 24 hrs by MTT assay; type: functional, cell-based; method in brief: as §1
NOMO-1 = test: Cytotoxicity against human NOMO1 cells assessed as reduction in cell viability after 24 hrs by MTT assay; type: functional, cell-based; details: NOMO-1, 24 h; method in brief: as §1
HL-60 = test: Cytotoxicity against human HL60 cells assessed as reduction in cell viability after 24 hrs by MTT assay; type: functional, cell-based; details: HL-60, 24 h; method in brief: as §1
Homo sapiens [4] = species on record: Homo sapiens; test: Induction of apoptosis in human Jurkat 16 cells assessed as activation of caspase 3 at 10 uM using Ac-DEVD-AMC as substrate measured up to 4 hrs by immuno blot analysis; type: functional, cell-based
Homo sapiens [5] = species on record: Homo sapiens; test: Induction of apoptosis in human Jurkat 16 cells assessed as maximum activation of caspase 3 at 10 uM using Ac-DEVD-AMC as substrate measured after 6 to 7 hrs by immuno blot analysis; type: functional, cell-based
Ramos [6] = test: Induction of apoptosis in human Ramos cells assessed as activation of caspase 3 at 10 uM using Ac-DEVD-AMC as substrate measured up to 4 hrs by immuno blot analysis; type: functional, cell-based
Ramos [7] = test: Induction of apoptosis in human Ramos cells assessed as maximum activation of caspase 3 at 10 uM using Ac-DEVD-AMC as substrate measured after 6 to 7 hrs by immuno blot analysis; type: functional, cell-based
Homo sapiens [8] = species on record: Homo sapiens; test: Induction of apoptosis in human Jurkat 16 cells assessed as activation of caspase 3 at 1 uM using Ac-DEVD-AMC as substrate measured up to 4 hrs by […]; type: functional, cell-based
Homo sapiens [9] = species on record: Homo sapiens; test: Induction of apoptosis in human Jurkat 16 cells assessed as maximum activation of caspase 3 at 1 uM using Ac-DEVD-AMC as substrate measured after 6 to 7 hrs by immuno blot analysis; type: functional, cell-based
Ramos [10] = test: Induction of apoptosis in human Ramos cells assessed as activation of caspase 3 at 1 uM using Ac-DEVD-AMC as substrate measured up to 4 hrs by immuno blot analysis; type: functional, cell-based
Ramos [11] = test: Induction of apoptosis in human Ramos cells assessed as maximum activation of caspase 3 at 1 uM using Ac-DEVD-AMC as substrate measured after 6 to 7 hrs by immuno blot analysis; type: functional, cell-based
Homo sapiens [12] = species on record: Homo sapiens; test: Induction of apoptosis in human Jurkat 16 cells assessed as increase in PARP cleavage at 10 uM measured up to 4 to 8 hrs by immuno blot analysis; type: functional, cell-based
Ramos [13] = test: Induction of apoptosis in human Ramos cells assessed as increase in PARP cleavage at 10 uM measured up to 4 to 8 hrs by immuno blot analysis; type: functional, cell-based
Method in brief: (§2)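 Ramos cells were exposed for 2–8 h with or without Q-VD-OPh 10 μM; staurosporine 2.5 μM served as positive control. Cells were lysed in Tris/Triton buffer with phosphatase and protease inhibitors. Then 25 μg protein was run on 10% SDS-PAGE and blotted to PVDF for PARP cleavage, with β-actin as loading control.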

Ramos [14] = test: Induction of apoptosis in human Ramos cells assessed as PARP cleavage at 10 uM cotreated with pan-caspase inhibitor QVD-OPh measured after 2 to 8 hrs by Western blot analysis; type: functional, cell-based; method in brief: as §2
MEF = test: Inhibition of autophagy in mouse MEF expressing mCitrine-hLC3B assessed as reduction in amino acid starvation-induced degradation of LC3 at 10 uM after 4 hrs by flow cytometry; type: functional, cell-based
Method in brief: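 MEFs stably expressing mCitrine-hLC3B were held 4 h in full medium or EBSS starvation medium with 10 μM compound; bafilomycin A1 10 nM was the inhibition control. Cells were trypsinized, washed and read by flow cytometry for median mCitrine fluorescence. Values normalized to DMSO-treated full-medium cells; mean ± SD of 3 independent analyses; Student's t test.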

Staphylococcus aureus [15] = test: Antimicrobial activity against Staphylococcus aureus after 16 to 20 hrs by broth micro dilution method; type: functional
Method in brief: (§3)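 Broth microdilution per CLSI in cation-adjusted Mueller-Hinton broth. Inoculum made by direct colony suspension, 5 × 10^5 CFU/mL final, added to serial 2-fold compound dilutions. Plates kept 16–20 h at 37 °C in ambient air. MIC is the lowest concentration with no visible growth. Strains are ATCC CLSI quality-control strains; A. baumannii 09987 is a Bonn clinical isolate.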

Enterococcus faecium = test: Antimicrobial activity against vancomycin-resistant Enterococcus faecium isolate BM 4147-1 after 16 to 20 hrs by broth micro dilution method; type: functional
Klebsiella pneumoniae = test: Antimicrobial activity against Klebsiella pneumoniae after 16 to 20 hrs by broth micro dilution method; type: functional, organism-based; method in brief: as §3
Klebsiella aerogenes = test: Antimicrobial activity against Enterobacter aerogenes after 16 to 20 hrs by broth micro dilution method; type: functional, organism-based; method in brief: as §3
Escherichia coli = test: Antimicrobial activity against Escherichia coli after 16 to 20 hrs by broth micro dilution method; type: functional, organism-based; method in brief: as §3
Pseudomonas aeruginosa = test: Antimicrobial activity against Pseudomonas aeruginosa after 16 to 20 hrs by broth micro dilution method; type: functional, organism-based; method in brief: as §3
Acinetobacter baumannii = test: Antimicrobial activity against Acinetobacter baumannii isolate 09987 after 16 to 20 hrs by broth micro dilution method; type: functional, organism-based; method in brief: as §3
Bacillus subtilis [16] = test: Induction of cell envelope stress in Bacillus subtilis isolate 1S34 assessed as increase in liaI promoter activity at 20 nmol after 14 to 18 hrs by beta-galactosidase reporter gene assay; type: functional, organism-based
Method in brief: (§4)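 Agar-based β-galactosidase promoter-reporter assay. B. subtilis 1S34 grown to stationary phase in LB with spectinomycin 50 μg/mL, then set at 3 × 10^7 CFU/mL in LB soft agar (0.7%) containing X-Gal 150 μg/mL. Test compounds spotted at 20 nmol; reference antibiotics given on paper discs (5–30 μg). Plates read for promoter induction after 14–18 h at 30 °C.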

Bacillus subtilis [17] = test: Induction of cell envelope stress in Bacillus subtilis isolate 1S34 assessed as increase in ypuA promoter activity at 20 nmol after 14 to 18 hrs by beta-galactosidase reporter gene assay; type: functional, organism-based; method in brief: as §4
Bacillus subtilis [18] = test: Induction of DNA damage in Bacillus subtilis isolate 1S34 assessed as increase in yorB promoter activity at 20 nmol after 14 to 18 hrs by beta-galactosidase reporter gene assay; type: functional, organism-based; method in brief: as §4
Bacillus subtilis [19] = test: Induction of RNA damage in Bacillus subtilis isolate 1S34 assessed as increase in helD promoter activity at 20 nmol after 14 to 18 hrs by beta-galactosidase reporter gene assay; type: functional, organism-based; method in brief: as §4
Bacillus subtilis [20] = test: Induction of translation arrest in Bacillus subtilis isolate 1S34 assessed as increase in bmrC promoter activity at 20 nmol after 14 to 18 hrs by beta-galactosidase reporter gene assay; type: functional, organism-based
Staphylococcus aureus [21] = test: Disruption of inner membrane potential in Staphylococcus aureus NCTC 8325 at 0.2 uM measured after 30 to 60 mins by DiOC2(3) dye based fluorescence assay; type: functional, organism-based
Method in brief: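 S. aureus NCTC 8325 grown to exponential phase in LB, resuspended in PBS at OD600 0.5, and loaded with 30 μM DiOC2(3) for 15 min before compound addition. Fluorescence read 30 and 60 min later: excitation 485 nm, emission 530 nm (green) and 630 nm (red). Controls were CCCP 5 μM and DMSO. Two runs on different days with independent cultures.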

## CC[C@H](C)[C@@H]1NC(=O)[C@@H](NC(=O)[C@@H](C)C(C)C)CSSC[C@@H](C(=O)N/C=C/c2ccccc2)NC(=O)[C@H]([C@@H](C)CC)NC(=O)[C@H]([C@@H](C)CC)NC(=O)[C@H]([C@@H](C)CC)NC1=O (X1-CIIIIC-X2; disulfide 1-6)
[1]
  Activity: inactive
A2780
  IC50: 2.6 µM
Ramos [2]
  IC50: 5.9 µM
[3]
  IC50: 4.6 µM
NOMO-1
  IC50: 10 µM
HL-60
  IC50: 28 µM
Homo sapiens [4]
  Activity: Active
Homo sapiens [5]
  Activity: Active
Ramos [6]
  Activity: Active
Ramos [7]
  Activity: Active
Homo sapiens [8]
  Activity: inactive
Homo sapiens [9]
  Activity: inactive
Ramos [10]
  Activity: inactive
Ramos [11]
  Activity: inactive
Homo sapiens [12]
  Activity: Active
Ramos [13]
  Activity: Active
Ramos [14]
  Activity: inactive
MEF
  inhibition: inactive
Staphylococcus aureus [15]
  MIC: 6.2 µM (≈ 5.42 µg/mL)
Enterococcus faecium
  MIC: 12 µM (≈ 10.5 µg/mL)
Klebsiella pneumoniae
  Activity: inactive
Klebsiella aerogenes
  Activity: inactive
Escherichia coli
  Activity: inactive
Pseudomonas aeruginosa
  Activity: inactive
Acinetobacter baumannii
  Activity: inactive
Bacillus subtilis [16]
  Activity: Active
Bacillus subtilis [17]
  Activity: Active
Bacillus subtilis [18]
  Activity: inactive
Bacillus subtilis [19]
  Activity: inactive
Bacillus subtilis [20]
  Activity: inactive
Staphylococcus aureus [21]
  Activity: Active
